This note sets out measurements from ChEMBL document CHEMBL4513216, “Probing the Open Global Health Chemical Diversity Library for Multistage-Active Starting Points for Next-Generation Antimalarials” (ACS Infect Dis, 2020).

The data set can be described thus: Toxicity liver stage against HepG2, at 10uM. The data set is classed as cell-based. Details: test concentration 10 uM, cell line HepG2-A16-CD81EGFP. The conditions noted are these: human, HepG2-A16-CD81EGFP cells; read-out: INHIBITION
Summed up: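 Uninfected HepG2-A16-CD81EGFP cells, 3 × 10^3 per well, 1536-well, plated on prespotted compound at 10 μM final, parasite-free screening media added to match infected plates; puromycin 10 μM positive, DMSO 0.5% negative; run in parallel with 48 h PbLuc assay at 37 °C, 5% CO2; viability by CellTiter-Glo luminescence, normalized to controls.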
For the compound `COCCn1ccnc1C1CCN(c2cccc(C(=O)O)n2)CC1`, the cytotoxicity at 10 µM is -2.74%.
As for `CCOc1ccnc(N2CCN(C(=O)C(C)(C)C#N)CC2)n1`, the figure is -4.91%.
Take `CC(C)[C@H]1CN(Cc2ccncc2)C[C@@H]1NC(=O)C1(C#N)CCOCC1`: the cytotoxicity at 10 µM is -4.81%.
With `CC(=O)N1CC(c2n[nH]c3ncccc23)C1` the figure was 19.5%; with `COc1cc(C)sc1C(=O)N1CCC(Nc2cccnc2)CC1`, -5.07%; with `CNc1cc(C2CCCN(S(=O)(=O)c3cn[nH]c3)C2)ccn1` (centres undefined), -24%.
With `O=C(NCc1ccc(OCC2CC2)nc1)C1COc2ccccc2O1` (centres undefined) the figure was 0.0616%; with `O=C(NCc1cccnc1)C1CC(=O)N(CC2CC2)C1` (centres undefined), -3.46%.
With `Cc1nn2c(-c3cnn(C)c3)nnc2s1` the figure was -15.4%; with `COc1nc(C)c(C(=O)N2CCc3[nH]nc(Cc4ccccc4)c3C2)s1`, -2.53%; with `Cn1ccc2c(-c3ccc(NC4CC4)nn3)ccnc21`, 10.4%.
On to `O=C(NCc1cccnc1)C1=NOC2(CCN(C3CCOCC3)C2)C1` (centres undefined), for which the cytotoxicity at 10 µM is -1.63%.
As for `Cc1ccc2c(c1)c(CNC(=O)C1CCN(C(C)C)CC1)nn2C`, the figure is -14.8%.
With `O=C(Nc1ccccc1)c1cc2n(n1)CCCN(C(=O)c1ccc[nH]1)C2` the figure was 3.99%; with `COc1cc(CNCCNC(=O)c2ccc(O)cc2)ccc1SC`, 9.72%; with `Cc1cccc(CN2CCC3(CCN(Cc4ccccn4)C3)C2=O)c1` (centres undefined), 12%.
As for `CCN(CC1CCOCC1)C(=O)CCNC(=O)c1ccccc1F`, the figure is -43.1%.
For the compound `CC(=O)N1CCN(Cc2ccc(OCc3nccn3C)cc2)CC1`, the cytotoxicity at 10 µM was -2.68%.
As for `CCn1c(O)c(C(C)=O)c2cc(C)ccc21`, the figure is -8.24%; as for `CN(C)C(=O)N1CCC2(CC1)C(=O)N(CC1CCOC1)c1ccccc12` (centres undefined), 6.68%; as for `CC(CNC(=O)CCCc1ccccn1)c1ccsc1` (centres undefined), 7.42%.
On to `COc1cc(CNC(=O)c2c(C)noc2C(C)C)ccn1`, for which the cytotoxicity at 10 µM is -7.9%.
For `Cc1ccc(CN2CCN(C(=O)CCc3nc(Cl)n[nH]3)CC2=O)cc1`, the cytotoxicity at 10 µM was -0.903%.
With `O=C(c1ccncc1)N1CCCn2c(CN3CCCCC3)nnc2C1` the figure was -5.77%; with `O=C1NC(C(=O)NCc2cccnc2Oc2ccccc2F)CO1` (centres undefined), 8.99%; with `Cc1cc(CN2CCN(C(=O)NCCCc3cn[nH]c3C)CC2)on1`, -13.2%.
As for `Cn1c(CN2CCOC(c3nc(C(C)(C)C)n[nH]3)C2)nnc1C1CC1` (centres undefined), the figure is 5.37%; as for `CN(C)CCn1c(=O)oc2ccc(NC(=O)CSc3ccccc3)cc21`, -3.51%.
As for `CC(C)Cc1noc(COc2ccc(N(C)C(N)=O)cc2)n1`, the figure is 34.4%.
As to `O=C(CNC1CCc2ncnn2C1)NCCc1cccs1` (centres undefined), the cytotoxicity at 10 µM was -10.9%.
With `Cc1nc(C)n(CC(C)C(=O)N2CCCN(C3CCCC3)CC2)n1` (centres undefined) the figure was -0.103%; with `CCOCC1CC2(CCN(C(=O)C3CC=CC3)CC2)CO1` (centres undefined), 1.5%; with `COc1cc(N2CCCC3(CCN(c4cccnc4)C3=O)C2)ncn1` (centres undefined), -103%.
In the case of `O=C(CC1CC1)N1CCC2(CC1)CC(Oc1ccccc1)CO2` (centres undefined), the cytotoxicity at 10 µM is -0.82%.
With `O=C(c1ccnnc1)N1CCN(Cc2ccncc2)c2ncccc2C1` the figure was -0.201%; with `Cc1nc(CCN)cc(N2CCC(O)(c3ccc(Cl)cc3)CC2)n1`, -2.24%; with `Cc1cnc(N2CCCC(c3ccccc3)C2)nc1-c1ccnn1C` (centres undefined), -1.18%.
With `CN1CCC(c2cnc(NCc3nccn3C)cn2)CC1` the figure was -5.91%; with `COCc1nn(C(C)C)c2c1CCN(Cc1ccsc1)C2`, -4.51%; with `CCCOCC(=O)NS(=O)(=O)c1ccc2c(c1)OCCCO2`, -5.67%.
As for `CC(C)c1ccc(S(=O)(=O)NC2(CC(N)=O)CCC2)cc1`, the figure is -2.77%.
As for `Cc1ccc(OCc2ccc(C(=O)O)s2)cc1C`, the cytotoxicity at 10 µM was 9.18%.
With `Cc1cnn(CC2CCCCN2Cc2cc(C)no2)c1` (centres undefined) the figure was -9.21%; with `Cc1cc(NC(=O)CN2CCCC2c2noc(C3CC3)n2)on1` (centres undefined), 3.46%; with `COc1c(CNCC(O)c2ccccc2F)c(C(C)C)nn1C` (centres undefined), -8.91%.
As for `O=C(c1ccco1)N1CCOCC2(CCN(C3CCOCC3)C2)C1` (centres undefined), the figure is 3.07%; as for `Cc1cc2ccncc2n1CC1(O)CCN(C(=O)c2ccncc2)CC1`, 7.53%.
As for `Cc1ccc(N2CCCC(N3CCC(N(C)C)CC3)C2=O)cc1` (centres undefined), the figure is -5.16%; as for `Cc1cnn(CC2CCCN2CC(=O)NCc2ccccn2)c1` (centres undefined), -5%; as for `CN1CCOC(CNCC(=O)NCCC2=CCCCC2)C1` (centres undefined), -3.57%.
Turning to `CNC(=O)[C@@H]1C[C@@H](NC(=O)c2ccc(OC)o2)CN1Cc1sccc1C`, the cytotoxicity at 10 µM came to 2.29%.
With `N#Cc1ccc(F)c(CN(CC(=O)N2CCCC2)CC2CCCO2)c1` (centres undefined) the figure was -7.06%.
As for `CNC(=O)c1sc(C(NC(=O)c2ccccc2)C2CC2)nc1C` (centres undefined), the cytotoxicity at 10 µM turned out to be 2.31%.
As for `CSCc1cccc(S(=O)(=O)NCCCO)c1`, the figure is -7.5%; as for `Cc1nnc(N2CCOC(Cn3cccn3)C2)c(C#N)c1C` (centres undefined), -8.47%; as for `Cc1cccc(NS(=O)(=O)c2ccc(C#N)nc2)c1C#N`, 0.0489%.
In the case of `CC(C)N(Cc1cnn(C)c1)CC1CCCN(S(C)(=O)=O)C1` (centres undefined), the cytotoxicity at 10 µM was -21.4%.
As for `CC1CN(C(=O)CN(Cc2ccco2)C2CC2)CCO1` (centres undefined), the figure is 3.97%; as for `CC(C)CC(NC(=O)CSc1ccc(F)c(Cl)c1)C(=O)O` (centres undefined), -46%.
With `CC(=O)c1ccc(N2CCCC(CO)(Cc3ccccc3C)C2)nc1` (centres undefined) the figure was 10.1%; with `Cc1cncnc1C1CCN(CC(N)=O)CC1`, -6.84%; with `CCN(CC)CCNC(=O)c1ccc(-n2ccc3ccccc32)s1`, 8.01%.
With `O=C(NCCc1ccccn1)[C@@]12CCO[C@@H]1CCN(C1CCC1)C2` the figure was 8.03%; with `CC(C)c1noc(CCC(=O)N2CCN(C)CC2c2ccccc2)n1` (centres undefined), -5.3%; with `c1cc2c(cc1-n1nc(C3CC3)nc1-c1csnn1)OCCO2`, 9.46%.
With `O=C(C1CC1)N1CC2(CCNCC2)c2cc(F)ccc21`, the cytotoxicity at 10 µM amounted to 0.317%.
Regarding `CS(=O)(=O)NC(c1ccccc1)c1ccc2c(c1)CCCO2` (centres undefined), the cytotoxicity at 10 µM was found to be 0.682%.
With `Fc1ccc(CNCc2nnc3n2CC(C(F)(F)F)CC3)c(F)c1` (centres undefined) the figure was 0.411%.
As for `O=C(c1ccsc1)N1CCc2c(CNc3ncccn3)n[nH]c2C1`, the figure is -16.7%.
For the compound `CC1CCN(CCCNS(=O)(=O)c2cccc(F)c2)CC1`, the cytotoxicity at 10 µM is -12.3%.
Regarding `COc1ccc(C)cc1CN1CCCC1c1noc(C2CC2)n1` (centres undefined), the cytotoxicity at 10 µM came to 16.3%.
With `COc1c(CC2CC(C(=O)O)=NO2)c(Br)c2c(c1OC)OCO2` (centres undefined) the figure was 6.36%; with `COc1ccc(C2=CCN(C(=O)C3CCS(=O)(=O)C3)CC2)cc1` (centres undefined), -7.45%.
With `COc1ccccc1N(C)S(=O)(=O)c1cc(C(=O)O)cs1` the figure was -5.82%; with `O=C(O)c1ccc(-c2cscn2)cc1`, 7.68%.
As for `O=C1CC(c2ccsc2)c2c(n(C3CCOCC3)[nH]c2=O)N1` (centres undefined), the figure is 0.847%; as for `Cc1cc2nc(C(=O)NCc3cccnc3N(C)C)cc(C)n2n1`, -5.54%; as for `O=C(C1CC1)N(CCc1ccccc1)C1CCOC1` (centres undefined), -6.93%.
As to `COCc1noc(-c2cc(Cl)c3c(c2)OCCCO3)n1`, the cytotoxicity at 10 µM worked out at 0.174%.
As for `CCc1nc(C2CCCN2C(=O)CCCn2cncn2)no1` (centres undefined), the figure is -11.4%; as for `CCCc1nnc(N(C)CC2CCN(CC(C)C)CC2)o1`, 6.05%; as for `Cc1cc(C)c2[nH]c(C(=O)NCCN3CCCC3=O)c(C)c2c1`, 2.49%.
With `Cc1ccc(NC(=O)CSCc2cccnc2)nc1` the figure was -46.4%; with `CCCn1nc(C)c(-c2cncn2CCN(C)C2CCCC2)c1C`, 4.16%; with `O=C1CN(Cc2nnc(-c3ccc(Br)o3)o2)CCN1`, 13.5%.
Regarding `CNC(=O)CN(C)C(=O)c1ccc(-c2nc(C)cs2)cc1`, the cytotoxicity at 10 µM was -7.77%.
As for `Cc1nn(C)c(N2CCOCC2)c1CNCc1ccoc1C`, the figure is -8.76%; as for `CN(Cc1ccc(Br)o1)C(=O)Nc1cccnc1`, -7.91%; as for `CNCc1ccc(Oc2cncc(C)n2)cc1`, 7.1%.
With `CC(C)(O)CN1CCN(C(=O)c2sccc2C#N)CC1` the figure was -7.3%; with `O=C(C(CNCc1cccc(O)c1)c1ccccc1)N1CCOCC1` (centres undefined), -2.06%.
As for `CN(Cc1cc(C2CC2)[nH]n1)C(=O)C(c1cccnc1)N1CCCC1` (centres undefined), the figure is -48.1%.
For `COc1cc(F)ccc1-c1cnc(N)cn1`, the cytotoxicity at 10 µM was -11.4%.
With `CCC[C@H]1CN(Cc2cc(C#N)n(C)c2C)C[C@@H]1N(C)C` the figure was -152%; with `COC(=O)c1cc(OCC2CCC2)cc(C(=O)N[C@H]2CCCC[C@@H]2O)c1`, -2.94%; with `Cc1cc(NC(C)c2n[nH]c(C)n2)n2nc(C)c(C)c2n1` (centres undefined), -11.4%.
For `CCN1CC[C@]2(CN(C(=O)C3CCOCC3)C[C@H]2c2ccccc2)C1=O`, the cytotoxicity at 10 µM came to 8.58%.
With `O=C(Cn1cc(Cl)cn1)N1CCCC(c2cc3ccccc3cn2)C1` (centres undefined) the figure was -27.3%; with `CC1(C)CN(CC(F)(F)F)CCN1CC(=O)NC1CC1`, 12.5%.
